Most compounds without a hit are left out; they make up all but 12% or so of the library.
Lmaj promast: Leishmania major promastigote growth inhibition, primary screen; Leishmania major promastigotes, resazurin fluorescence viability; inhibition, % at 10 µM; actives 9% (n = 200,000);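 further: promastigotes grown with compound for 44 hours at 28 °C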
Rad51 HR inh: human RAD51 strand exchange inhibitors, primary screen, biochemical, fluorescence; actives 0.085% (n = 200,000); AID 1385, 2008; hRad51 DNA strand exchange, fluorescence dequenching; DNA repair protein RAD51 homolog 1 (Homo sapiens), Q06609; inhibition, % at 10 µM;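 active means inhibition above 40% at the single screening dose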
Target sequence (Q06609 whole entry, looked up): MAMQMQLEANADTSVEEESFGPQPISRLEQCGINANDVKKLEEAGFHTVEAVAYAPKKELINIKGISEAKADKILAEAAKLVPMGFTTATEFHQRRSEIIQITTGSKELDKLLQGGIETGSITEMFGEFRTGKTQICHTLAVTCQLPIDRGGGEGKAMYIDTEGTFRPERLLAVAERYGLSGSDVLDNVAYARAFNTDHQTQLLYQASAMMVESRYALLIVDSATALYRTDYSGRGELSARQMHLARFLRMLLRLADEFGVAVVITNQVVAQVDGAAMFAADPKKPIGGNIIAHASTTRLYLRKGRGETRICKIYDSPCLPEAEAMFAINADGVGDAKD
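material = hRad51 filaments on single-stranded DNA | reagent = Donor/quencher-labelled 47-bp dsDNA substrate | compound = 10 µM final, single point | schedule = strand-exchange reaction 15 min at room temperature | measured by = fluorescein emission 520 nm, excitation 485 nm | read-out basis = % inhibition versus plate control and blank means | benchmarks = plate controls and plate blanks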
Arbovirus anti: antivirals against arbovirus infection, primary screen, cell-based, full library, 10K replicate subset; arbovirus infection cell-based antiviral screen; inhibition, % at 10 µM; actives 0.37% (n = 200,000); AID 1251, 2008; in the data active means inhibition above about 30%
CHOP inh: inhibitors of CHOP promoter induction, primary screen, cell-based, unfolded protein response, luciferase reporter | CHO-K1 CHOP-promoter luciferase, tunicamycin-induced, 15-18 h | AID 2732, 2010 | actives 3.8% (n = 220,000) | inhibition, % at 10 µM;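 active means compounds that reduced the stress-induced luciferase reporter signal by more than about 70% of percent inhibition, limit read from the data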
Wee1 degr inh: Wee1 degradation inhibitors, primary screen, cell-based, HeLa, Wee1K328M-luciferase, luminescence | reporter increase, % at 5 µM | HeLa Luc-Wee1K328M stability; 100% = proteasome inhibitor MG132 effect | AID 1321, 2008 | Wee1-like protein kinase (Homo sapiens), P30291 | actives 1.2% (n = 220,000);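 active means activation above the mean of all tested compounds plus 3 SD, set per screening run, cut at about 8.8% in these data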;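 further: cells exposed to compound for 20 h before luminescence read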
PKD1 kinase inh: inhibitors of human PKD1 kinase, biochemical, fluorescence polarization; actives 0.056% (n = 200,000); AID 797, 2007; PKD1 kinase fluorescence polarization assay; inhibition, % (concentration not given with the values); Serine/threonine-protein kinase D1 (Homo sapiens), Q15139
Hits are given with their value; 0 = inactive; - = no result given. Unless noted, no stated cut-off is given here; in the data, active means inhibition above about 50%; inactive means the rest.

SMILES | Lmaj promast | Rad51 HR inh | Arbovirus anti | CHOP inh | Wee1 degr inh | PKD1 kinase inh
CCNS(=O)(=O)c1ccc(CCC(=O)NCCC2=CCCCC2)cc1 | 0 | 0 | 0 | 0 | 0 | 0
CN(C)C(=O)c1sccc1Oc1ccc(F)cc1[N+](=O)[O-] | 0 | 0 | 0 | 0 | 0 | 0
CCN(CC)CCN(C)Cc1ccc(Br)cc1 | 89 | 0 | 0 | 0 | 0 | 0
Cc1cccc(C)c1NC1=NC(=S)N(c2ccccc2)C12CCOC(C)(C)C2 (stereo unspecified) | 0 | 0 | 0 | 0 | 0 | 0
CCOc1ccc(-n2c(C)nc3cc(C(=O)NCc4ccco4)ccc32)cc1 | 0 | 0 | 0 | 0 | 9.5 | 0
O=[N+]([O-])c1cccnc1N1CCC(c2cc(-c3ccc(Cl)cc3)n[nH]2)CC1 | 0 | - | 0 | 99.8 | 0 | 0
Brc1ccc(Nc2nc3ccccc3n3nnnc23)cc1 | 0 | - | 0 | 0 | 0 | 0
CC(C)NC(=S)NNC(=O)C12CC3CC(CC(C3)C1)C2 | 0 | 0 | 0 | 0 | 0 | 0
CCN1CCN(C(=S)c2ccc(SC)cc2)CC1 | 91 | 0 | 0 | 0 | 0 | 0
CCCCC(=O)Nc1ccc(C(=O)NNC(=S)NC(=O)c2ccco2)cc1 | 0 | 0 | 0 | 0 | 0 | 0
Nc1nc(CN2CCN(c3cccc(Cl)c3)CC2)nc(N2CCCc3ccccc32)n1 | 0 | 0 | 0 | 88.0 | 0 | 0
Cc1ccc(C(C[N+](=O)[O-])c2c(C)[nH]n(-c3ccccc3)c2=O)cc1 (stereo unspecified) | 97 | 0 | 0 | 0 | 0 | 0
COc1cccc(Nc2nc(-c3sc(NC(=O)CC(C)C)nc3C)cs2)c1 | 81.3 | 0 | 0 | 0 | 0 | 0
Cc1nc(NC(=O)/C=C/c2ccc(Cl)cc2Cl)sc1C(=O)N(C)C | 0 | - | 0 | 85 | 0 | 0
COC(=O)C1=C(C)NC(=S)NC1/C=C/c1ccccc1 (stereo unspecified) | 0 | 0 | 0 | 0 | 0 | 0
Cc1cccc(NC(=O)CSc2nnc(NC(=O)c3ccc(S(=O)(=O)N4CCOCC4)cc3)s2)c1C | 86.7 | 0 | 0 | 0 | 0 | 0
COc1ccc(Cc2nnc(SCC(=O)N3CCCCC3)o2)cc1 | 0 | 0 | 0 | 0 | 0 | 0
Cc1cc(C(=O)Nc2cccc(C(=O)O)c2)oc1C | 0 | 0 | 0 | 74.8 | 0 | 0
Cc1ccc2c(CN3CCN(CCO)CC3)cc(=O)oc2c1 | 0 | 0 | 0 | 0 | 0 | 0
COc1ccccc1N1CCN(C(CNS(C)(=O)=O)c2cccnc2)CC1 (stereo unspecified) | 0 | 0 | 0 | 0 | 0 | 0
Cc1csc(NC(=O)c2ccc(S(=O)(=O)N(C)c3ccccc3)cc2)n1 | 98.0 | 0 | 0 | 0 | 0 | 0
CCCC1Cc2c(sc(NC(=S)NC(=O)c3ccccc3)c2C#N)CO1 (stereo unspecified) | 0 | 0 | 0 | 86.4 | 0 | 0
CCN(CC)CCNC(=O)c1ccc(NC(=O)c2cn(-c3ccccc3)nc2-c2cccs2)cc1 | 100 | 0 | 0 | 0 | 0 | 0
COc1ccc(C2=C/C(=C\c3cccc(OC(C)=O)c3)C(=O)O2)cc1 | 51 | 0 | 0 | 0 | 0 | 0
CN1CCCN(C(=O)c2cc(-c3ccc(Cl)c(Cl)c3Cl)nc3ccccc23)CC1 | 55 | 0 | 0 | 0 | 0 | 0
SMILES | Lmaj promast | Rad51 HR inh | Arbovirus anti | CHOP inh | Wee1 degr inh | PKD1 kinase inh
CS(=O)(=O)N1CCN(c2ccccc2NC(=O)c2ccc(-c3ccc(Cl)cc3Cl)o2)CC1 | 90.7 | 0 | 0 | 0 | 0 | 0
COc1ccccc1-n1c(SCC(=O)N2CCCC2)nnc1-c1ccccc1 | - | 0 | - | 0 | 0 | -
CNCc1ccccc1Sc1cccc2ccccc12 | 79 | 0 | 0 | 0 | 0 | 0
O=C(/C=C/c1ccccc1)OCc1cnc(Cl)s1 | 0 | 0 | 0 | 0 | 0 | 0
CN1CCN(NC(=O)c2cc(S(=O)(=O)N3CCOCC3)c(Cl)cc2Cl)CC1 | 0 | 0 | 0 | 0 | 0 | 0
COc1ccc(Cc2noc(CN3CCN(Cc4csc(C)n4)CC3)n2)cc1OC | 0 | 0 | 0 | 0 | 0 | 0
COc1ccc(OCCC(=O)OCC(=O)NCc2ccccc2)cc1 | 0 | 0 | 0 | 0 | 0 | 0
CCc1nccn1S(=O)(=O)c1ccc(Br)cc1Br | 89 | - | 0 | 0 | 0 | 0
CCOc1ccc(NC(=S)N(CCc2c(C)[nH]c3ccccc23)Cc2cccnc2)cc1 | 100 | - | 0 | 0 | 0 | 0
COc1cc(/C=N/Nc2nc(N3CCCCC3)nc(N3CCCCC3)n2)ccc1OC(=O)c1ccco1 | 60 | 0 | 0 | 0 | 0 | 0
CCOC(=O)c1c(N)sc2c(OCC)c(Br)ccc12 | 0 | 0 | 0 | 85 | 0 | 0
CCC(C)[C@H](NC(=O)NC1CCN(Cc2ccccc2)CC1)C(=O)OC (stereo partly specified) | 69.7 | 0 | 0 | 0 | 0 | 0
CCN(CC)c1ccc2c(c1)OC(N)=C(C#N)C2c1cccnc1 (stereo unspecified) | 81 | 0 | 0 | - | 0 | 0
CC(=O)c1ccc(OCC(O)CN2CCN(Cc3ccc4c(c3)OCO4)CC2)cc1 (stereo unspecified) | 93 | 0 | 0 | 0 | 0 | 0
CC1CCOC2(O1)C(=O)Nc1ccccc12 (stereo unspecified) | 0 | 0 | 0 | 0 | 0 | 0
COc1cc(CNCCc2ccccc2)cc(Br)c1OCC(=O)Nc1ccccc1C | 99.8 | 0 | 0 | 0 | 0 | 0
O=C1NC2=C(C(=O)OC2)C(c2ccc(OC(F)(F)F)cc2)N1 (stereo unspecified) | - | 0 | - | 0 | 0 | -
CCCCCC1CC(CC(=O)O)C(=O)O1 (stereo unspecified) | 0 | 0 | 0 | 0 | 0 | 0
CC(C)Cc1nc(N2CCN(C(=O)c3ccccc3)CC2)c(C#N)c2c1CCC2 | 0 | 0 | 0 | 80 | 0 | 0
COc1ccc(/C=N/NC(=S)Nc2ccccc2[N+](=O)[O-])cc1O | 57 | 0 | 0 | 0 | 0 | 0
Cc1nnc(SCc2ccc(CSc3nnc(C)c(=O)[nH]3)cc2)[nH]c1=O | 0 | 0 | 0 | 0 | 0 | 0
N#Cc1ccc(C(=O)CSc2n[nH]c(=O)n2Cc2ccco2)cc1 | - | 0 | - | 0 | 0 | -
Cc1nn(-c2ccccc2)c(C)c1/C=C/C(=O)OCC(=O)Nc1ncc(C(F)(F)F)cc1Cl | 0 | 0 | 0 | 0 | 0 | 0
CCc1cc(C(=O)N2CCCC(C(=O)c3cccc4ccccc34)C2)n(C)n1 (stereo unspecified) | 0 | - | 0 | 0 | 0 | 0
CN(c1ccccc1)S(=O)(=O)c1ccc(C(=O)Nc2nccs2)cc1 | 0 | 0 | 0 | 0 | 0 | 0
Cc1ccc(-c2nc(NCc3cccnc3)c3ccccc3n2)cc1 | 82.7 | 0 | 0 | 0 | 0 | 0
O=C(Cc1ccc(Br)cc1)NC1CCSC1=O (stereo unspecified) | 0 | 0 | 0 | 0 | 0 | 0
O=c1[nH]c(SCc2ccccc2Cl)nc2c1cnn2-c1ccccc1 | 0 | 0 | 0 | 96 | 0 | 0
O=C(O)CCn1cc(C2CC(c3ccccc3)=NN2c2ccccc2)c(-c2ccccc2)n1 (stereo unspecified) | 0 | 0 | 0 | 80 | 0 | 0
Cc1c(/C=N/Nc2ccc(F)cc2)c(O)n(C)c(=O)c1C#N | 60 | 0 | 0 | 0 | 0 | 0

Compound activity from PubChem.
